# KCNK3 inh = human KCNK3 channel inhibition, primary screen | AID 602410 | 340,000 tested, 0.84% active | CHO-KCNK3 thallium flux, FluxOR fluorescence; active compounds read low | B-score at 10 µM | O14649;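 active = B-score under library mean minus 4 SD, starting fluorescence ratio at most library mean plus 5 SD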;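 note: more negative B-score means stronger inhibition of thallium flux through KCNK3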
# hERG rescue = hERG (human) protection from proarrhythmic block; 310,000 tested, 0.51% active; CHO-hERG, FluxOR thallium flux, dofetilide IC70 present; activation (rescue from dofetilide block), less the hit threshold, % at 10 µM; Q12809;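 active = activation above the mean of controls blocked by dofetilide plus 5 SD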;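 note: thallium influx through hERG after potassium depolarization seen as dye fluorescence rise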
# KCNQ1 act = potentiators or activators of human KCNQ1 potassium channel; P51787; CHO-K1 KCNQ1, thallium flux FluxOR fluorescence; active compounds read high; B-score at 10 µM; 310,000 tested, 0.35% active;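 active = fluorescence ratio B-score, a plate-corrected score, at least three library SD, with initial intensity B-score within 5 SD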
# Target sequence (P51787 whole entry, looked up): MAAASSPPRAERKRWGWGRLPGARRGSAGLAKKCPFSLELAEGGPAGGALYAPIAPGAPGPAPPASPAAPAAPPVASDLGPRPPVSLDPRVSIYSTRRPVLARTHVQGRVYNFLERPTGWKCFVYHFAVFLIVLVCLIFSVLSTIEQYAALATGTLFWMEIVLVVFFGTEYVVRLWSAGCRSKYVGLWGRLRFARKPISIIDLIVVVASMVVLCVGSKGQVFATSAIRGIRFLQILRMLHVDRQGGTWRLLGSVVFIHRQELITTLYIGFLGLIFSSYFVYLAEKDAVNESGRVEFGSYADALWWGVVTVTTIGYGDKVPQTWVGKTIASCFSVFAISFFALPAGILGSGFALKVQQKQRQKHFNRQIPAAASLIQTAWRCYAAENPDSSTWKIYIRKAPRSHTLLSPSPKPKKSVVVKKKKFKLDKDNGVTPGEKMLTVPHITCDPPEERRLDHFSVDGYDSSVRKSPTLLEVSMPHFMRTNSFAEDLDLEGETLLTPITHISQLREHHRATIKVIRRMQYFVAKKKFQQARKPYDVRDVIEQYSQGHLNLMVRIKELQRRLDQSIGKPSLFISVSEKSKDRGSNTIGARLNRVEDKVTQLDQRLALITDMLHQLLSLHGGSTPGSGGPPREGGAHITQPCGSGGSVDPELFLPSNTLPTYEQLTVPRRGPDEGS
#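 assay system = CHO-K1 cells stably expressing KCNQ1 | medium = assay buffer, equal DMSO in all wells | timing = 37 °C overnight plating, 90-min dark dye load, 20-min compound pretreatment | measured by = kinetic FluxOR thallium fluorescence, 10-s 1-Hz baseline, 110-s post-stimulus read | measure = fluorescence change relative to baseline, converted to B score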
# KCNQ1 inh = blocks the human KCNQ1 potassium channel. AID 2642. P51787. B-score at 10 µM. CHO-K1 KCNQ1, FluxOR thallium flux fluorescence; active compounds read high. 310,000 tested, 1.3% active;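 active = compounds whose thallium flux B-score, printed positive for inhibition, exceeds three library SD while starting fluorescence stays within three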;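 note: channel opened by potassium depolarization with thallium stimulus after 20 min compound exposure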
# KCNK9 block = blocks the human KCNK9 two-pore domain potassium channel; HEK293 KCNK9, FluxOR thallium flux fluorescence; active compounds read low; B-score at 10 µM; Q9NPC2; 310,000 tested, 1.2% active;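 active = ratio B-score over 3 SD below the library mean, with starting fluorescence within 5 SD of its mean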;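 note: negative B-score means less thallium flux so channel inhibition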
# KCNK3 inh conf = confirmation of human KCNK3 two-pore domain potassium channel inhibitors | CHO-KCNK3 thallium flux, FluxOR fluorescence; 0% buffer, 100% carvedilol maximal block | ratio percent of control, % at 10 µM | shares compounds with KCNK3 inh | 2,400 tested, 99% active | AID 651638;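 active = ratio percent of control, averaged over triplicates, above buffer control mean plus 5 SD, cut at about 64% in these data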;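 note: ratio is the fluorescence rise from min to max over baseline after thallium stimulus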
# KCNK3 noninduced = counter-screen for KCNK3 inhibitors: effect in non-induced cells; shares compounds with KCNK3 inh; non-induced KCNK3 parental cells, FluxOR thallium flux; active compounds read low; thallium flux ratio (lower = more inhibition) at 10 µM; 2,400 tested, 40% active; AID 651747;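 active = thallium flux ratio, averaged over three wells, more than 5 SD below the buffer control mean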;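 note: host cells are CHO cells without KCNK3 induction; ratio is peak minus trough fluorescence over baseline then normalized to buffer controls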
# Numbers without * were called inactive; i = inactive; / = no result shown. Hits are enriched below; roughly 3.1% of the tested compounds scored in any of these assays.
SMILES,KCNK3 inh,hERG rescue,KCNQ1 act,KCNQ1 inh,KCNK9 block,KCNK3 inh conf,KCNK3 noninduced
CC1(C(=O)OCC(=O)Nc2nc(-c3ccc(F)c(F)c3)cs2)CC1(Cl)Cl (centres undefined),-9.96*,-20.4,i,i,i,140.0*,0.138*
COc1ccc(C(CC(=O)Nc2cc([N+](=O)[O-])ccc2OC)c2ccccc2)cc1 (centres undefined),i,-14.5,i,i,i,/,/
O=C(CN1C(=O)NC2(CCc3ccccc32)C1=O)NCc1ccc(F)cc1 (centres undefined),i,/,/,/,/,/,/
Cc1cccc(-c2cc3nc4c(c(N5CCCC(O)C5)n3n2)CCC4)c1 (centres undefined),-10.1*,-2.6,i,i,i,102.7*,i
c1ccc(Cn2nnnc2C(c2cccs2)N2CCCCCC2)cc1 (centres undefined),-10.1*,-5.9,i,i,i,116.0*,0.133*
COc1ccc(OC)c(-c2csc(NC(=O)c3ccccc3F)n2)c1,i,-5.1,i,i,i,/,/
COn1c(SCc2ccccc2)nc2ccccc2c1=O,i,-12.7,i,i,i,/,/
Cc1ccc(S(=O)(=O)NCCC(=O)NCC(c2ccco2)N2CCCCC2)cc1C (centres undefined),i,-20.3,i,i,i,/,/
CC1CCC(C(C)C)C(OC(=O)CSc2nnc(N)s2)C1 (centres undefined),-9.72*,-7.7,i,i,i,110.3*,i
CC/C(=C/c1sc2ccccc2[n+]1CC)SC,i,-2.3,i,i,i,/,/
COc1ccc(/C=N/NC(=O)Cc2csc(Nc3cccc(C(F)(F)F)c3)n2)cc1C,-11*,-7.9,i,i,i,98.3*,i
C=CCNC1=C(Cl)C(=O)c2ccccc2C1=O,i,-3.6,i,i,i,/,/
CCCCc1nc(N2CCOCC2)c(C#N)c2c1CCCC2,-11.4*,-10.8,i,i,i,108.3*,i
O=C1c2ccccc2C(=O)N1Cc1ccco1,i,-6.7,i,i,i,/,/
COc1ccc(OC)c(-c2csc(N(CC3CCCO3)C(=O)C3CCCCC3)n2)c1 (centres undefined),-9.47*,-8.5,i,i,i,92.7*,i
O=C(CSc1ncnc2c1cnn2CCc1ccccc1)Nc1cccc(C(F)(F)F)c1,-8.86*,-6.3,i,i,i,128.7*,0.114*
CC1=Nc2ccccc2/C1=C/c1nc(-c2ccc(C)s2)oc1O,i,-36.1,i,i,i,/,/
S=C(c1ccc(-c2cc(Cl)ccc2Cl)o1)N1CCOCC1,-8.85*,-9.0,i,i,i,125.7*,0.138*
CC(=O)Nc1ccc(C(=O)NNC(=O)c2ccc(Cl)cc2Cl)cc1,i,-6.9,i,i,i,/,/
Cc1sc2ncnc(NCC(c3ccco3)N(C)C)c2c1C (centres undefined),i,-0.4,i,i,i,/,/
CCOc1ccc(NC(=O)CN(C)C(=O)CCCOc2ccc(Cl)c(C)c2)cc1OCC,-9.9*,-6.4,i,i,i,92.7*,i
COc1ccc(/C=N/OC(=O)c2ccc(Cl)cc2)c(Cl)c1OC,i,-9.5,i,i,i,/,/
COc1ccc(C(CNC(=O)c2ccc(-c3ccccc3)cc2)N(C)C)cc1OC (centres undefined),i,-9.1,i,i,i,/,/
CCOC(=O)Cc1csc(NC(=O)COc2c(C)cccc2C)n1,-13.4*,-3.6,i,i,i,92.7*,i
CC(C)Cc1nc(N2CCCCC2)c(C#N)c2c1CCC2,-9.61*,-10.0,i,i,i,97.7*,i
SMILES,KCNK3 inh,hERG rescue,KCNQ1 act,KCNQ1 inh,KCNK9 block,KCNK3 inh conf,KCNK3 noninduced
O=C(O)/C=C(/c1ccccc1)C(F)(F)F,i,/,/,/,/,/,/
COc1cccc(Oc2ccc(C(F)(F)F)cc2NC(=O)CCc2nc3ccccc3c(=O)[nH]2)c1,i,-14.9,i,i,-7*,96.7*,i
O=C1C(=Cc2cccn2-c2ccccc2)C(=O)c2ccccc21,i,1.5,i,i,i,/,/
Cc1ccccc1OCC(=O)Nc1ccc2c(c1)C(=O)N(CCC(=O)O)C2=O,i,-9.2,i,i,i,/,/
N=c1c2c(n(Cc3ccc(Cl)c(Cl)c3)c3c1CCC3)CCCC2,i,-13.6,i,i,i,/,/
COC(=O)c1sccc1NC(=O)CSc1ccccc1NS(=O)(=O)c1ccc(Cl)cc1,i,-1.0,i,i,i,/,/
COc1ccc(C2=NS(=O)(=O)N(C)C(C(=O)Nc3cc(C)ccc3O)=C2)cc1OC,-9.23*,-34.7,i,9*,i,95.3*,i
CCOc1ccccc1NC1=C(Cl)C(=O)N(Cc2ccccc2)C1=O,-8.84*,-2.7,i,i,i,116.7*,0.153*
O=C(Cc1ccccc1F)Nc1cc(Cl)ccc1N1CCCC1,i,1.2,i,i,i,/,/
CCOC(=O)C1=C(c2ccccc2)NC(SCC(=O)Nc2ccc(C)cc2)=C(C#N)C1c1ccco1 (centres undefined),i,3.2,i,i,i,/,/
CCC(=O)Nc1cccc(-c2nnc(-c3ccccc3)o2)c1,i,-17.6,i,i,i,/,/
Cc1nccn1CCCNC(=O)C1CCC(=O)N(Cc2ccccc2F)C1 (centres undefined),i,-12.5,i,i,i,/,/
O=C(NCC(=O)N1CCN(C(c2ccccc2)c2ccccc2)CC1)c1ccc(Br)o1,i,-2.8,i,i,i,/,/
Cc1ccc(N(C)S(=O)(=O)c2ccc(C)cc2)cc1,i,-7.5,i,i,i,/,/
CCOc1ccccc1CN1C(=O)C2(OCCO2)c2ccccc21,-9.67*,-2.3,i,i,i,108.3*,i
CC(C)c1ccc(C(C)NCCS(=O)(=O)c2ccc(Br)cc2)cc1 (centres undefined),-8.91*,-14.1,i,i,i,69.3*,0.145*
CC1=Nc2ccccc2/C1=C/c1sc(=N)n(-c2nccs2)c1O,-10.1*,-23.6,i,10*,i,174.7*,0.0887*
CCN(CC)CC(=O)Nc1ccccc1SCC(=O)Nc1ccsc1C(=O)OC,-9.91*,-11.2,i,i,i,98.3*,i
CC1CCc2ccccc2N1C(=O)c1cccs1 (centres undefined),-8.91*,-11.1,i,i,i,69.0*,i
CC(C)N1C(=O)S/C(=C/c2ccc(Sc3nc4ccccc4[nH]3)o2)C1=O,-11.5*,-8.0,i,i,i,131.7*,i
CCOC(=O)c1c2c(c(=S)n(-c3ccccc3)c1N)CCC2,-10.1*,-8.7,i,i,i,123.0*,0.114*
COc1cc2c(cc1OC)C(c1ccccc1)N(C(=O)c1ccco1)CC2 (centres undefined),-10.7*,-12.6,i,i,i,96.7*,i
CCN(CC)c1nc(-c2ccc(C(=O)NN)cc2)nc(-c2ccc(C(=O)NN)cc2)n1,-8.82*,-0.7,i,i,i,52.3*,i

# Assay outcomes as filed in PubChem BioAssay.
